Source: ChEMBL document CHEMBL4811317, “Inhibitory activities of anthraquinone and xanthone derivatives against transthyretin amyloidogenesis” (Bioorg Med Chem, 2021)
pIC50: −log10 of the molar value. ≈ marks a conversion by molar mass, not a printed value. Calls of active or inactive are those of the source. The rule behind the calls is not given here.

Tests used:
Transthyretin = Transthyretin (Homo sapiens, UniProt P02766, V50M); test: Inhibition of acid-mediated aggregation of TTR V30M mutant (unknown origin) expressed in Escherichia coli pretreated for 30 mins at pH 7 followed by protein dilution in acetate buffer and further incubated for 96 hrs at pH 4.6 by thioflavin-T fluorescence assay
[1] = molecular target: Transthyretin (Homo sapiens) (UniProt P02766); test: Binding affinity to TTR V30M mutant (unknown origin) expressed in Escherichia coli by isothermal titration calorimetry
[2] = Metabolic stability in Sprague-Dawley rat liver microsomes assessed as residual rate at 1 uM preincubated for 5 mins followed by NADPH addition and measured after 30 mins by LC-MS/MS analysis; format: ADME, Microsome; conditions: time 35 min, read-out: Stabilty
Outline: (§1)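 Rat liver microsomes 0.2 mg/mL with 1 μM compound, 1 mM EDTA, 0.1 M phosphate pH 7.4; 5 min preincubation, then 1 mM NADPH (final) added, 30 min at 37 °C, 60 rpm. Quenched in cold acetonitrile/internal standard, supernatant by LC-MS/MS against time zero. CLint scaled with 44.8 mg protein/g liver, 40.0 g liver/kg. At least two technical replicates.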

[3] = Metabolic stability in Sprague-Dawley rat liver microsomes assessed as residual rate at 1 uM measured after 30 mins by LC-MS/MS analysis; format: ADME, Microsome; conditions: read-out: Stabilty
[4] = Aqueous solubility of the compound in pH 1.2 JP1 fluid measured after 4 hrs ny HPLC-UV analysis; format: physicochemical
Outline: (§2)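 Test compound diluted from 10 mM DMSO stock 2:165 into JP 1st fluid (pH 1.2) or JP 2nd fluid (pH 6.8); mixed 4 h at 37 °C with rotation at 1000 rpm, then filtered through 0.45 μm PVDF by centrifugation. At least two technical replicates.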

[5] = Aqueous solubility of the compound in pH 6.8 JP2 fluid measured after 4 hrs by HPLC-UV analysis; format: physicochemical; outline: as §2
[6] = Permeability of the compound at 10 uM measured after 4 hrs by PAMPA based LC-MS analysis; format: ADME; conditions: read-out: permeability
Outline: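 PAMPA on pre-coated plates: donor 10 μM compound in 5% DMSO/0.1 M phosphate pH 6.4, acceptor 5% DMSO/0.1 M phosphate pH 7.4; 4 h at 37 °C without agitation. Donor, acceptor and initial donor solutions quantified by LC-MS/MS; recovery above 90%. Antipyrine, metoprolol, sulfasalazine as references. At least two technical replicates.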

[7] = Intrinsic clearance in Sprague-Dawley rat liver microsomes at 1 uM preincubated for 5 mins followed by NADPH addition and measured after 30 mins by LC-MS/MS analysis; format: ADME, Microsome; conditions: time 35 min, read-out: CLH; outline: as §1
[8] = Protein binding in Sprague-Dawley rat plasma assessed as unbound fraction at 1 uM measured after 4 hrs by equilibrium dialysis assay; format: ADME, cell-free
Outline: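 Rat plasma spiked at 1 μM, equilibrium dialysis (8K MWCO) against 0.1 M phosphate pH 7.4 for 4 h at 37 °C, 1000 rpm. Unbound fraction = buffer/plasma concentration ratio. At least two technical replicates.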

[9] = Cmax in Sprague-Dawley rat at 0.1 mg/kg, iv measured up to 8 hrs by LC-MS/MS analysis; format: ADME, organism-based; set-up: route intravenous, dose 0.1 mg/kg, time <=8; conditions: in vivo
Outline: (§3)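 Male Sprague Dawley rats (7 weeks old, n = 2) given compound in 10% DMSO/0.1 M phosphate pH 8.5, i.v. or p.o. Caudal-vein blood at 5 min (i.v.), 15, 30 min, 1, 2, 4, 8 h; plasma precipitated with acetonitrile/IS, LC-MS/MS. Non-compartmental analysis; bioavailability = AUC∞(p.o.)/AUC∞(i.v.).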

[10] = Elimination half life in Sprague-Dawley rat at 0.1 mg/kg, iv measured up to 8 hrs by LC-MS/MS analysis; format: ADME, organism-based; conditions: in vivo, read-out: beta t1/2 (converted); outline: as §3
[11] = AUC infinity in Sprague-Dawley rat at 0.1 mg/kg, iv measured up to 8 hrs by LC-MS/MS analysis; format: ADME, organism-based; set-up: route intravenous, dose 0.1 mg/kg, time <=8; conditions: in vivo
[12] = Total clearance in Sprague-Dawley rat at 0.1 mg/kg, iv measured up to 8 hrs by LC-MS/MS analysis; format: ADME, organism-based; conditions: in vivo; outline: as §3
[13] = Volume of distribution at steady state in Sprague-Dawley rat at 0.1 mg/kg, iv measured up to 8 hrs by LC-MS/MS analysis; format: ADME, organism-based; conditions: in vivo, read-out: Vdss; outline: as §3
[14] = AUC (0 to 8 hrs) in Sprague-Dawley rat at 0.1 mg/kg, iv measured up to 8 hrs by LC-MS/MS analysis; format: ADME, organism-based; set-up: route intravenous, dose 0.1 mg/kg, time <=8; conditions: in vivo
[15] = Bioavailability in Sprague-Dawley rat at 0.1 mg/kg, iv measured up to 8 hrs by LC-MS/MS analysis; format: ADME, organism-based; conditions: in vivo; outline: as §3
[16] = Cmax in Sprague-Dawley rat at 0.1 mg/kg, po measured up to 8 hrs by LC-MS/MS analysis; format: ADME, organism-based; set-up: route oral, dose 0.1 mg/kg, time <=8; conditions: in vivo; outline: as §3
[17] = Tmax in Sprague-Dawley rat at 0.1 mg/kg, po measured up to 8 hrs by LC-MS/MS analysis; format: ADME, organism-based; conditions: in vivo; outline: as §3
[18] = AUC (0 to 8 hrs) in Sprague-Dawley rat at 0.1 mg/kg, po measured up to 8 hrs by LC-MS/MS analysis; format: ADME, organism-based; set-up: route oral, dose 0.1 mg/kg, time <=8; conditions: in vivo

pIC50 (Transthyretin) | SMILES | also measured
< 4.00 | O=C1c2cccc(O)c2C(=O)c2c(O)cccc21 [DANTHRON] | –
< 4.00 | O=C(O)c1cc(C(=O)O)c2c(c1)C(=O)c1ccccc1C2=O | –
4.62 | O=C(O)c1cc(F)c2c(c1)C(=O)c1ccccc1C2=O | –
< 4.00 | COc1cccc2c1C(=O)c1c(O)c3c(c(O)c1C2=O)C[C@@](O)(C(C)=O)C[C@@H]3O[C@H]1C[C@H](N)[C@H](O)[C@H](C)O1 [DAUNORUBICIN] | –
4.89 | O=C(O)c1ccc2c(=O)c3ccc(Cl)cc3oc2c1 | –
5.00 | O=C(O)c1ccc2c(=O)c3c(Cl)cccc3oc2c1 | –
– | O=C(O)c1ccc2nc(-c3cc(Cl)cc(Cl)c3)oc2c1 | Activity [1]: Active; remaining at 0.5 h, 1 µM [2]: 88%; remaining at 0.5 h, 1 µM [3]: 88%; solubility at 4 h [4]: 0.088 µM (≈ 0.0271 µg/mL); solubility at 4 h [5]: > 100 µM; Papp at 4 h, 10 µM [6]: > 50 ×10⁻⁶ cm/s; CLint scaled at 1 µM [7]: 38.7 mL/min/kg; fraction unbound at 4 h, 1 µM [8]: 0.0051; Cmax [9]: 537 ng/mL; half-life [10]: 12 h; AUC(0-inf) [11]: 4330 ng·h/mL; clearance [12]: 0.383 mL/min/kg; Vd [13]: 0.375 L/kg; AUC(0-t) [14]: 1710 ng·h/mL; bioavailability [15]: 55.8%; Cmax [16]: 163 ng/mL; Tmax [17]: 8 h; AUC(0-t) [18]: 956 ng·h/mL
< 4.00 | Oc1ccc(O)c2c(O)c3ccccc3c(O)c12 | –
4.55 | O=C(O)c1ccc2c(c1)C(=O)c1ccccc1C2=O | –
5.11 | O=C(O)c1ccc2c(=O)c3cccc(Cl)c3oc2c1 | –
< 4.00 | O=C1c2ccccc2C(=O)c2c1ccc(O)c2O [ATHRAQUINONES A] | –
4.35 | Cc1cc(C(=O)O)c2c(c1)C(=O)c1ccccc1C2=O | –
< 4.00 | O=C1c2cccc(O)c2C(=O)c2cccc(O)c21 [ANTHRARUFIN] | –
< 4.00 | Cc1ccc2c(=O)c3ccccc3oc2c1 | –
< 4.00 | O=C1c2ccccc2C(=O)c2c(O)ccc(O)c21 [QUINIZARIN] | –
4.89 | O=C(O)c1ccc2oc3c(Cl)cccc3c(=O)c2c1 | –
4.72 | O=C(O)c1ccc2c(=O)c3ccccc3oc2c1 | –
4.96 | Nc1c(O)c(S(=O)(=O)O)c(O)c2c1C(=O)c1ccccc1C2=O | –
4.92 | O=C(O)c1cc(Cl)c2c(c1)C(=O)c1ccccc1C2=O | –
< 4.00 | Cc1ccc2oc3ccccc3c(=O)c2c1 | –

SMILES | pIC50 (Transthyretin) | also measured
O=C1c2cccc(O)c2C(=O)c2c(O)cc(CO)cc21 [ALOE-EMODIN] | < 4.00 | –
Nc1ccc(O)c2c1C(=O)c1c(O)c(S(=O)(=O)O)cc(N)c1C2=O | < 4.00 | –
